Experimental data from different studies.
Protocols differ between the studies behind these lines.
Target: Serine/threonine-protein kinase RIO3 (RIOK3, Homo sapiens, UniProt O14730)
Sequence (O14730 1-519, as in one of the studies): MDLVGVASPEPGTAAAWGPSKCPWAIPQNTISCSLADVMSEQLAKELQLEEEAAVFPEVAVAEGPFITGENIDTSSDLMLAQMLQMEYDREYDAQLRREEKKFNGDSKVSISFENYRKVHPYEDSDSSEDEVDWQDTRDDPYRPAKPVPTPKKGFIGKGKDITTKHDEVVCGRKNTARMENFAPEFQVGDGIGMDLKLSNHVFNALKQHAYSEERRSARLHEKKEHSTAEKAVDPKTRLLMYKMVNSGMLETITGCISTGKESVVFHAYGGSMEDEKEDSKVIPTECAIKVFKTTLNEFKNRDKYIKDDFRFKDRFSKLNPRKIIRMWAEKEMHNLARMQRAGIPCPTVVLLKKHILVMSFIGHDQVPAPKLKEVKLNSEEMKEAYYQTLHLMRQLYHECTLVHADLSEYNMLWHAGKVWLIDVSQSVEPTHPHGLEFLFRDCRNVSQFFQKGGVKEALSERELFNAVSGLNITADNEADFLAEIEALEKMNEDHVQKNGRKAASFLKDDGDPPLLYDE

N[C@@H]1CCN(c2nccc(-c3cnn4ncccc34)n2)C1
remaining binding (binding; 1 µM): 100%

COc1ccc2c(O[C@@H]3C[C@H]4C(=O)N[C@]5(C(=O)O)CC5/C=C\CCCCC[C@H](NC(=O)OC5CCCC5)C(=O)N4C3)cc(-c3csc(NC(=O)C(C)C)n3)nc2c1C (stereo partly shown)
remaining binding (cell-free assay; competition with immobilised ligand; 1 µM): 100%

F[C@@H]1CCN(c2nccc(-c3cnn4ncccc34)n2)C1
remaining binding (binding; 1 µM): 85%

CC(C)(O)c1cncc(-c2nc3ccc(F)cc3n2C2CC2)c1
remaining binding (cell-free assay; competition with immobilised ligand; 1 µM): 100%

Cc1cnc(Nc2ccc(C(=O)N3CCC(N4CCCC4)CC3)cc2)nc1-c1cc2ccccc2s1
remaining binding (binding; competition with immobilised ligand; 1 µM): 0.3%

Nc1ncc2c(n1)-c1c([nH]c3ccc(C#CC4CC4)cc13)CCCC2
remaining binding (binding; competition with immobilised ligand; 1 µM): 75%

O=C(Nc1c[nH]nc1C(=O)NC1CCNCC1)c1cc(F)cc(F)c1
remaining binding (binding; competition with immobilised ligand; 1 µM): 100%

O=C(NCCCN1CCOCC1)c1ccc(Nc2ncc(Cl)c(-c3ccc(Cl)s3)n2)cc1
remaining binding (binding; competition with immobilised ligand; 1 µM): 0.4%

C[C@@H](c1ccc(-n2cnc3c(N)ncnc32)cc1)N1CCc2nn(C)c(Cc3ccccc3)c2C1=O
remaining binding (binding; competition with immobilised ligand; 0.1 µM): 76%

CN(CCCC(F)(F)F)c1nccc(-c2cnn3ncccc23)n1
remaining binding (binding; 1 µM): 100%

COc1ncc2cc3ccccc3nc2c1C#N
remaining binding (cell-free assay; competition with immobilised ligand; 5 µM): 97%

FC(F)(F)Oc1cccc(-c2cnc3ccc(-c4ccncc4)nn23)c1
remaining binding (binding; competition with immobilised ligand; 5 µM): 16%

Cc1cnn2ncc(-c3ccnc(N(C)C)n3)c2c1
remaining binding (binding; 1 µM): 100%

CO[C@@H](C)c1c(Nc2ccc([C@H](N(C)C(=O)C3CCS(=O)(=O)CC3)C(F)(F)F)cc2)cnc2cc(Cl)nn12
remaining binding (cell-free assay; competition with immobilised ligand; 1 µM): 82%

C[C@@H]1CCN(c2nccc(-c3cnn4ncccc34)n2)C1
remaining binding (binding; 1 µM): 100%

Cc1cc(NC(=O)c2cccc(S(F)(F)(F)(F)F)c2)cc(-n2ccn3nc(-c4cccnc4)cc23)c1
remaining binding (cell-free assay; competition with immobilised ligand; 1 µM): 85.9%

COc1cnc(Nc2cccc(S(N)(=O)=O)c2)nc1N1CCN(c2ccccc2)CC1
remaining binding (binding; competition with immobilised ligand; 1 µM): 91%

CC(=O)N1CCC(c2ccc(C(=O)NC(=N)N)cc2C(F)(F)F)CC1
remaining binding (cell-free assay; competition with immobilised ligand; 1 µM): 100%

CC1CCCN1c1nccc(-c2cnn3ncccc23)n1 (stereo not shown)
remaining binding (binding; 1 µM): 100%

CCCOc1ccc([C@@H]2[C@@H](C(=O)O)[C@H](c3ccc4c(c3)OCO4)CN2CC(=O)Nc2c(CC)cccc2CC)cc1
remaining binding (cell-free assay; competition with immobilised ligand; 1 µM): 100%

CN(c1nccc(-c2cnn3ncccc23)n1)C1CC1
remaining binding (binding; 1 µM): 100%

O=C(NCCCN1CCOCC1)c1ccc(Nc2nccc(-c3cc4ccccc4s3)n2)cc1
remaining binding (binding; competition with immobilised ligand; 1 µM): 1.7%
